# Assay results gathered from unrelated publications.
# Protocols differ between the studies behind these lines.
# PTGS2: Prostaglandin G/H synthase 2 (PTGS2, Homo sapiens, UniProt P35354)
# CHRM3: Muscarinic acetylcholine receptor M3 (CHRM3, Homo sapiens, UniProt P20309)
# TMEM97: Sigma intracellular receptor 2 (TMEM97, Homo sapiens, UniProt Q5BJF2)
Compound,target,observed,mode,technique,notes,measurement,value
CN1C(=O)C(=Cc2cn(-c3nc(Cl)nc(N4CCOCC4)n3)c3ccccc23)C(=O)N(C)C1=O,PTGS2,enzyme activity,inhibitor,,,IC50,0.1 µM
O=c1[nH]c2ccccc2n1CCCN1CCC(n2c(=O)[nH]c3cc(Cl)ccc32)CC1,"Alpha-1D adrenergic receptor (ADRA1D, Homo sapiens, UniProt P25100)",cell-free assay,,,,Ki,0.71 µM
CN1C(=O)C(=Cc2cn(-c3nc(N4CCCC4)nc(N4CCOCC4)n3)c3ccccc23)C(=O)N(C)C1=O,PTGS2,enzyme activity,inhibitor,,,IC50,6 µM
CCCCCCCCCCCCNCCCc1ccc([N+](=O)[O-])cc1,CHRM3,ligand displacement,,radioligand,,Ki,3.3 µM
CN1CC[C@@]23CCCC[C@@H]2[C@@H]1Cc1ccc(O)cc13,TMEM97,ligand displacement,,radioligand,,Ki,2.94 µM
Clc1cccc(N2CCNCC2)c1Cl,CHRM3,ligand displacement,,radioligand,cell membranes,Ki,25.1 µM
CN[C@@H](C)[C@@H](O)c1ccccc1,TMEM97,ligand displacement,,radioligand,,Ki,> 10 µM
C[C@@H]1NC(=O)[C@H](CC(N)=O)NC(=O)[C@H](Cc2ccccc2)NC(=O)[C@@H]2Cc3ccccc3CN2C(=O)[C@H](CCCNC(=N)N)NC(=O)[C@@H]2CCCN2C(=O)[C@H]2CCCN2C(=O)[C@H](Cc2ccccc2)NC1=O,"Melanocyte-stimulating hormone receptor (Mc1r, Mus musculus, UniProt Q01727)",reporter gene,agonist,,,EC50,> 100 µM
